Data on 37 variants can be found in the RNAGym collection of RNA variant scans (doi:10.1126/science.aae0568).

Fewer inactive variants are shown than the library holds.

B1: tRNA (parent)
chain: GUUCCGUUGGCGUAAUGGUAACGCGUCUCCCUCCUAAGGAGAAGACUGCGGGUUCGAGUCCCGUACGGAACG

Variants of B1 are the subject of the series. Briefly: yeast fitness relative to wild type (ratio to wild type); higher = fitter; tRNA-Arg(CCU), competitive growth, 37 C, YPD. Summed up: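 Gene amplicons from the start population and from each of six end populations were read by 100-nucleotide paired-end sequencing. Those end populations came from pooled Saccharomyces cerevisiae strains carrying tRNA-Arg(CCU) gene variants at the native locus, competed in YPD at 37°C for 24 hours. Fitness relative to wild type was worked out from changes in genotype frequencies. Genotypes needed ≥ 100 starting reads, and estimates < 0.5 were set to 0.5.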
With GUUCCGUUGGCGUAAUGGUAACGGGUCUCUCUCCUAAGGGGAAAACCGCGCGUUCGAGUCCCGUACGGAACG [C24G C30U A40G G44A U47C G51C], the yeast fitness is at most 0.5.

Regarding GUUCGGUUGGCGUGAUGGUAACGCGUCUCCCUCCUAAGGAGAAGACUGCGGGUUCGAGUCCCGUUCGGAACG [C5G A14G A65U], the yeast fitness was 0.538.

On to GUUCCAUUGGCGUAAUGGUAACGCGUCUCCCUCCUAAGGAGAAGACUGCGGGUUCGAGUCCCGUACGGAGCG [G6A A70G], for which the yeast fitness amounted to 0.928.

Regarding GUUCUGUUGGCGUAAUGGUGGCGCGUCUCCUUCCUAAGGAGAAGACUGCGGGUUCGAGUCCCGUACGGAACG [C5U A20G A21G C31U], the yeast fitness is at most 0.5.

On to GUUUGGUUGGAGUAAUGGUAACGCGUCUCCCUCCUAAGGAGAAGACUGCGGGUUCGAGUCCCGUAAGGAACG [C4U C5G C11A C66A], for which the yeast fitness was at most 0.5.

GUUCCGUAGGCGUAAUGGUAACGCGUCUCCCUCCUAAAGAGAAGACUCCGGGUUCGAGUCCCGUACAGAACG [U8A G38A G48C G67A]: the yeast fitness amounted to 0.69.

Consider GUUCCGUUCGCGUAAUGGUAAUGCGUCUCCCUCCUAAGGAGAAGACUCCGCGUUCGAGUCCCGUACGGAACG [G9C C22U G48C G51C], for which the yeast fitness amounted to 0.595.

For GUUCCGUUGGCGUAAUGGUAACGCGUCCCCGUCCUAAGGAGAAGACUGCGGGUUCGAGUCCCGUACGGAACG [U28C C31G], the yeast fitness is 0.907.

Consider GUUCCGUUGGCGUAAUGGUAACCCGUCUCCCUCCUAAGGAGAAGACUGCGGAUUCGAGUCCCGUACGGAACG [G23C G52A], for which the yeast fitness was at most 0.5.

Consider GUUCCUUUGGCGUAAUGGUAACGCGUCUCCCUUCUAAGGAGAAGACUGCGGGUUCGAGUCCCGUACGGAACG [G6U C33U], for which the yeast fitness stood at 0.562.

As for GUUCCGUUGGGGUAAUGGUCACGGGUCUCCCUCCUAAGGAGAAGACUGCGGGUUCGAGUCCCAUAUGGAACG [C11G A20C C24G G63A C66U], the yeast fitness is at most 0.5.

With GUUCCGUUGGCGUAUUGGUAACGCGUCUCCCGCCUAAGGAGAAAACUGCGGGUUCGAGUCCCGUACGGAACG [A15U U32G G44A], the yeast fitness is 0.555.

As to GUUCUGUUGGCGGAAUGGUAACGCGUCUCCCUCCUAAGGAGAAGACUGCGGGUUCGAGUCCCGUACGGAACG [C5U U13G], the yeast fitness worked out at 1.02.

On to GUUCCGUUGGCGUGAUGGUACCGCGUCUACCUCCUAAGGAGAAGACUGCGGGUUCGAGUCCCGUACGGAACG [A14G A21C C29A], for which the yeast fitness turned out to be 0.586.

As to GUUCCGUUGGCGUAAUGGUCACGCGUCUCCCUCAUAAGGAGAAGACUGCCGGUUCGAGUCUCGUACGGAACG [A20C C34A G50C C61U], the yeast fitness was at most 0.5.

Turning to GUUCAGUUGGCGUAAUGGUAACGCGUCUCCCUCCUAAGGAGAAGACUGCGGGUCCGAGUCCCGUUCGGAACG [C5A U54C A65U], the yeast fitness is at most 0.5.

For GUUCCGUUGGCGUAAUGGAAACGCGUCUCCCUCCUAAGGAGAAGACUGCGGGUUCGAGUCCCGUCGGGAGCG [U19A A65C C66G A70G], the yeast fitness was at most 0.5.

Regarding GUUACGUUGGCGUAAUGGUAACGCGUCUCCCUCCUAAGGAGAAGACUGCGGGUUCGAGUCCCGUACGAAACG [C4A G68A], the yeast fitness stood at 0.962.

Consider GUUCCGUUGGCGUAAUGGUAACGCGUCUCCCUACUAAGGAGGAGACUGCGGGUUCGAGUCCCGUACGGAUCG [C33A A42G A70U], for which the yeast fitness was at most 0.5.

Regarding GUUCUGUUAGCGAAAUGGUAACGCGUCUCCCUCCUAAGGAGAAGACUGCGGGUUCGAGUCCCGUACGGAACG [C5U G9A U13A], the yeast fitness turned out to be 0.882.

For the variant GUUCCGUUGACGUAAUGGUAACGCGUCUCCCUCCGAAGGAGAAGACUGCGGGUUCGAGUCCCGUACGGAACG [G10A U35G], the yeast fitness was at most 0.5.

GUUCCGUUGGCGUAAUGGUAACGCGUCUCGCUCCUAAGGAAAAGACUGCGGGUUCGAGUCCCGUAUGGAACG [C30G G41A C66U]: the yeast fitness is at most 0.5.

Regarding GUUCGGUUGGCGUAAUGGUACCGCGUCUCCCUCCUAAGGAGAAGUUUGCGGGUUCGAGUCCCGUACGGAACG [C5G A21C A45U C46U], the yeast fitness is at most 0.5.

As for GUUCCGUUGGCGUACUGGUAACGCGUCUACCUCCUAAGGAGAAGACUGCGGGUUCGAGUCCCGUACGGAACG [A15C C29A], the yeast fitness is at most 0.5.

Consider GUUCCGUUGGCGUAAUGGUAACGCGUCUCCCACCUAAGGAGAAGACUGCGGGUUCGAGCCCCGUACGGCACG [U32A U59C A69C], for which the yeast fitness was at most 0.5.

Turning to GUUCCGUUGGCGUAUUGGUAACGCGUCUCCCUCCUAACGAGAAGAUUGCGGGUUCGAGUCCCGUACGGUGCG [A15U G38C C46U A69U A70G], the yeast fitness is at most 0.5.

Consider GUUCCGUUGGCGGAAUGGUAACGCAUCUCCCUCCUAAGGAGAAGACUGCGGGUUCGAGUCCCGUACGGUACG [U13G G25A A69U], for which the yeast fitness was determined as 0.798.

For GUACCGUUCGCGUAAUGGUGACGCGUCUACCUCCUAAGGAGAAGACUGCGGGUUCGAGUCCCGUACUGAACG [U3A G9C A20G C29A G67U], the yeast fitness was found to be 0.633.

As to GUUCCGUUGGCGUAACGGUAAUGCGUCUCCCUCCUAUGGAGAAGACUGCGGGUUCGAGUCCCGUACGGAACG [U16C C22U A37U], the yeast fitness turned out to be 0.576.

With GUUCCGUUGGCGUGAUGGUAACGCAUCUCCCACCUAAGGAGAAGACUGCGGGUUCGAGUCCCGUACGGAACG [A14G G25A U32A], the yeast fitness is 0.56.

In the case of GUUCCGUUGGCGUAAUGGUAACGCGUCUCCCUUCUAAGGAGAAGACUGCGGGUUCGAGUCCCGUGCGGAACG [C33U A65G], the yeast fitness is 0.665.

Consider GUUCCGUUGGCGUAAUGGUAACGCCUCACCCUACUAAGGAGAAGACUGCGGGUUCGAGUCCCGUACGGAACG [G25C U28A C33A], for which the yeast fitness was 0.539.

For GUUCCGUUGGCGUUAUGGUAACGCGUCUCCCUCCUAAGGAGAAGACGGCGGGUUCGAGUCCCGUUCGGAACG [A14U U47G A65U], the yeast fitness is at most 0.5.

Regarding GUUCCGUUGGCGUAUUGGUAACGCGUCUCCAUCCUAAGGAGAAGACUGCGGGUCCGAGUCCCGUACGGAACG [A15U C31A U54C], the yeast fitness is at most 0.5.

Turning to GUUUCGUUGGCGUAAUGGUAACGCAUCUCCCUCCUAAGGAGAAGACUCCGGGUUCGUGUCCCGUACGGAACG [C4U G25A G48C A57U], the yeast fitness was at most 0.5.

Take GUUCCGUGGGCGUAAUGGUACCGCGUCUCCCUCCUAAGGAGAAGACUGCGGGUUCGAGUCCCGAACGGAACG [U8G A21C U64A]: the yeast fitness is 0.516.

With GUUCCGUUGGCGUCAUGGUAACGCGUCUCCCUCCUAAGGAGAAAACUGCGGGUUCGAGUCCCGUAUGGAACG [A14C G44A C66U], the yeast fitness is at most 0.5.
